From PubChem BioAssay
Compounds with a hit are over-represented: about 2.3% of the library has one in this group of screens.
TAAR1 antagonist: human TAAR1 antagonism | inhibition, % at 3 µM | CHO RD-HGA16 TAAR1, Fluo-8 calcium fluorescence, antagonist | 360,000 compounds, 1.5% hits | Q96RJ0 | AID 624466;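 active = inhibition above a per-plate cutoff, the mean inhibition of test compounds on that plate plus 3 SD, cut at about 49% in these data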;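 note: 0% = DMSO plus EC80 beta-PEA response and 100% = DMSO alone without agonist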
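Assay system: CHO-derived RD-HGA16 cells stably expressing human TAAR1 plus Gα16. Timing: 140 s kinetic read after compound, 140 s after agonist. Technique: kinetic Fluo-8 calcium fluorescence measurement. Measure: % inhibition of agonist calcium response.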
OXTR potentiator: potentiates the human oxytocin receptor response. P30559. AID 2445. CHO-OTR cells, Fluo-8 calcium fluorescence, potentiator mode; 0% = oxytocin EC15, 100% = EC100. 320,000 compounds, 0.061% hits. activation, % at 3 µM;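 active = activation above that plate's cutoff, the mean activation of tested compounds plus 3 SD, cut at about 6.6% in these data, passing the limit was not always enough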;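 note: 100% uses oxytocin at 75 nM as the full agonist control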
Target sequence (P30559 whole entry, looked up): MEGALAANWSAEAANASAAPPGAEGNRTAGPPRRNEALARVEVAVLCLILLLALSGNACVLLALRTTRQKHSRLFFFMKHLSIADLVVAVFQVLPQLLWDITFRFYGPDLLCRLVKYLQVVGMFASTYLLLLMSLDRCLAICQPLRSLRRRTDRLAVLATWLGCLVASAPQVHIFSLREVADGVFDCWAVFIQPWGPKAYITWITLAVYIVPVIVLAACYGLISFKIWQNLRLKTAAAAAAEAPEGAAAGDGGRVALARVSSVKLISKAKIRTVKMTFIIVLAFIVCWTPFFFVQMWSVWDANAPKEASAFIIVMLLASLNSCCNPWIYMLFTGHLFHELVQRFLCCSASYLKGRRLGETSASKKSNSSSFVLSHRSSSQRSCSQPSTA
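System: human OTR in CHO cells / Also added: sub-maximal oxytocin, roughly EC15 / Control set: EC15 oxytocin low, 75 nM oxytocin high / Schedule: 6 min compound pre-incubation at room temperature, 100 s kinetic read / Compound: single-point 3.0 µM / Replication: singlicate / Technique: Fluo-8 calcium dye fluorescence / Read-out basis: % activation of max/min ratio relative to oxytocin controls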
OXTR ag: human OXTR agonism. activation, % at 3 µM. CHO-OTR cells, Fluo-8 calcium fluorescence; normalized: DMSO 0%, oxytocin 100%. AID 2435. 320,000 compounds, 0.32% hits. P30559;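 active = activation above the mean of all tested compounds plus 3 SD, cutoff set per screening run, cut at about 20% in these data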;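 note: peak over basal fluorescence ratio from a 100 s FLIPR kinetic read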
TAAR1 ag: agonists of human TAAR1 | activation, % at 3 µM | 360,000 compounds, 0.99% hits | AID 624467 | CHO RD-HGA16 TAAR1, Fluo-8 calcium fluorescence; vehicle wells 0%, saturating PEA agonist 100%;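 active = activation above the mean activation of all test compounds in the run plus 3 SD, cut at about 38% in these data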
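System: CHO-derived RD-HGA16 cells with stable Gα16 and human TAAR1. Times: 17-24 h plating, Fluo-8 75 min 37 °C, 30 min RT. Measured by: calcium-sensitive Fluo-8 signal, excitation 470-495, emission 515-575 nm. Read-out basis: % activation relative to PEA EC100 response. Control set: DMSO and PEA EC100. Repeats: no replicates (n 1).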
V1R ag counter: counter-screen for oxytocin receptor agonists: human V1a receptor agonists; 320,000 compounds, 0.25% hits; P37288; activation, % at 3 µM; CHO-V1R cells, Fluo-8 calcium fluorescence, agonist mode; 0% DMSO, 100% 3 nM vasopressin;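 active = activation above the mean activation of all tested compounds plus 3 SD, per screening run, cut at about 20% in these data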;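 note: signal is peak over basal fluorescence ratio across a 100 second FLIPR read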
* = called active by the depositor; / = no result shown.

SMILES | TAAR1 antagonist | OXTR potentiator | OXTR ag | TAAR1 ag | V1R ag counter
COc1ccc(CCN2C(=O)C(Oc3ccccc3)C2c2ccc3c(c2)OCO3)cc1 (stereo not drawn) | 31 | 0 | -2 | 12 | 0
COC(=O)c1ccc(CSc2nc3ccccc3c(=O)n2Cc2ccco2)o1 | 60* | -9 | 2 | 7 | 10
COC(=O)C1=C(C)N(Cc2ccccc2)C(=NCC(C)C)N[C@H]1c1cccc(F)c1 | 40 | -11 | 31* | 44* | 23*
CC(=Nc1ccccc1O)c1sc2ccccc2c1O | 44 | -9 | 27* | 30 | 31*
COc1ccc2c(c1)[nH]c1c(=O)n(Cc3ccco3)cnc12 | 36 | -14 | 10 | 47* | 11
CCN(CC)c1ccc2c(Cl)c(Br)c(=O)oc2c1 | / | -22 | 62* | / | 85*
CCC(CC)N=C1NS(=O)(=O)c2cc([N+](=O)[O-])ccc21 | 7 | -3 | 1 | 3 | 2
COc1ccc(CCN(C(=O)/C=C/C(=O)O)C2CC(=O)N(c3ccccc3)C2=O)cc1 (stereo not drawn) | 4 | 2 | 0 | 0 | 0
COc1ccccc1OCc1cc(C(=O)NCc2ccc(N3CCCC3=O)cc2)no1 | -3 | -7 | 0 | 0 | 3
Clc1ccccc1C1=CC(c2ccco2)n2ncnc2N1 (stereo not drawn) | -3 | 1 | 0 | 4 | 0
O=C1NC[C@H](c2ccccc2)OC(=O)[C@H](Cc2ccc(F)cc2)C/C=C\C[C@H]1CC(=O)N(CCO)Cc1ccccc1 | 82* | -8 | -1 | 38* | 1
O=C(c1cc(=O)[nH]c2ccccc12)N1CCN(S(=O)(=O)c2ccc(Cl)cc2)CC1 | 59* | 5 | 0 | 30 | 0
O=C(C1=C[C@@H](C2CC2)C[C@@H](OCc2ccc(CO)cc2)O1)N1CCN(Cc2ccccc2)CC1 | 8 | -13 | -1 | 5 | 0
Cc1ccc(S(=O)(=O)Nc2cccc(C(=O)NCCCn3ccnc3)c2)cc1F | -9 | -6 | -1 | 2 | 0
CC(C)c1c(C(=O)N/N=C/c2ccco2)nnn1-c1nonc1N | -6 | -2 | 2 | 43* | 5
C[C@H]1CN([C@@H](C)CO)C(=O)c2cccc(NC(=O)Nc3ccc(C(F)(F)F)cc3)c2O[C@@H]1CN(C)C(=O)Nc1ccc(F)cc1 | 56* | -8 | 6 | 23 | 6
COC(=O)[C@H](C)[C@@H]1C[C@@]1(C)[C@@H](NC(=O)OCc1ccccc1)c1ccccc1 | 29 | -4 | -1 | 14 | -2
O=C(CN1C(=O)NC2(CCOc3ccccc32)C1=O)Nc1ccc(Br)cc1F (stereo not drawn) | 8 | -8 | 4 | 1 | 3
COc1ccc(NC(=S)N2CCN(c3ccc4c(c3)C3CCN(C(=O)OCc5ccccc5)C4C3)CC2)c(OC)c1 (stereo not drawn) | -6 | / | / | 1 | /
COc1ccccc1N1CCN(C(=O)c2ccc(COc3cccc4c3OC(C)(C)C4)cc2)CC1 | 56* | -1 | -1 | 0 | 0
O=C(Nc1ccc2c(c1)OCCO2)c1ccc(Br)c(S(=O)(=O)N2CCOCC2)c1 | 54* | / | / | 18 | /
CC(C)(C)OC(=O)NCCCCCNC(=O)c1ncn(Cc2ccccc2)c1C(=O)NCCCCCNC(=O)OC(C)(C)C | 41 | -7 | 5 | 2 | 5
COc1ccccc1CNC(=O)C1CCCN1S(=O)(=O)c1ccc2c(c1)C(C)(C)C(=O)N2C (stereo not drawn) | -12 | / | / | 1 | /
O=C(CN1CCN(C(=O)c2ccccc2)CC1)Nc1cccc(S(=O)(=O)N2CCCC2)c1 | -25 | / | / | 1 | /
CC(=O)c1ccc(NC(=O)c2cccc(NC(=O)c3ccccc3)c2)cc1 | 50* | -13 | 3 | 12 | 5
SMILES | TAAR1 antagonist | OXTR potentiator | OXTR ag | TAAR1 ag | V1R ag counter
Cc1ccccc1Nc1cc(C)c2c(O)cccc2n1 | -1 | -9 | 10 | 12 | 6
Cc1ccc(-c2nc3cccnc3o2)cc1NC(=O)COc1ccc(Cl)cc1C | -1 | -12 | 0 | 8 | 0
COc1cc(NC(=O)c2cccc3c(-c4cnn(C)c4)coc23)cc(OC)c1OC | 54* | / | / | 15 | /
O=[S@]1Oc2ccccc2-c2ccccc21 | 12 | -5 | 3 | 51* | 6
COc1ccc(S(=O)(=O)Nc2ccc(S(=O)(=O)N3CCCCC3)cc2)cc1 | 1 | -26 | 21* | 16 | 24*
Cn1c(CSCc2ccc(F)cc2)nnc1SCC(=O)Nc1nccs1 | 35 | -9 | 11 | 20 | 8
N[C@@H](Cc1ccccc1)C(=O)N1CCC(C(=O)N[C@@H](CCC(=O)O)C(=O)O)CC1 | 7 | -3 | 1 | -1 | 1
O=C(Nc1cccnc1)c1ccc(-c2ccc(Cl)cc2)o1 | -6 | -14 | 0 | 1 | 4
